# According to ChEMBL document CHEMBL4834414 (J Med Chem, 2021):
# Target: T1, Microtubule-associated protein 1 light chain 3 alpha (Homo sapiens, UniProt Q9H492)
# Experiment: Binding affinity to recombinant LC3A (unknown origin) assessed as shift of melting temperature by differential scanning fluorimetry
# Details: not given; call rule not given here
# Procedure, shortened: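 LC3A at 30 μM in HTRF buffer with 0.1% CHAPS, 2.5× SYPRO orange, 300 μM inhibitor and 1% DMSO, with a no-protein background. Heated 25.0 to 79.8 °C at 1 °C/min; excitation 490 nm, emission 570 nm. Tm taken as the first-derivative maximum; ΔTm against DMSO control. Triplicates in three independent experiments.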
row,ΔTm [°C],Compound
1,1.4,CC(C)CCc1cccc(C(=O)Nc2c(O)c3ccc(O)cc3oc2=O)c1
2,0.8,CC(C)CCc1cc(C(=O)Nc2c(O)c3ccc(O)cc3oc2=O)ccc1O
3,0.7,Cc1c(O)ccc2c(O)c(NC(=O)c3ccc(O)c(CCC(C)C)c3)c(=O)oc12
4,0,Cc1c(O)ccc2c(O)c(NC(=O)c3cccc(CCC(C)C)c3)c(=O)oc12

# Target: T1, Microtubule-associated protein 1 light chain 3 alpha
# Experiment: Displacement of sGFP-p62-LIR peptide from human N-terminal SNAP-fused LC3A by time-resolved FRET assay
# Details: not given
# Procedure, shortened: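 HTRF displacement: 10 nM N-terminal SNAP-LC3A labeled with terbium cryptate (donor) and 1 μM p62-LIR-sGFP (acceptor), with compound at varying concentrations in 1% DMSO. Buffer 25 mM HEPES pH 7.5, 150 mM KF, 10% glycerol, 0.1% CHAPS, 5 mM DTT. Incubated 2 h at RT; excitation 340 nm, emission read at 520 and 620 nm. IC50 with SD; Ki calculated.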
Ki,IC50,Compound
Not Active,,COc1cccc(C(=O)Nc2c(O)c3ccc(O)cc3oc2=O)c1
Not Active,Not Active,CC(C)CCc1cccc(C(=O)Nc2c(O)c3ccc(-c4coc5ccccc45)cc3oc2=O)c1
Not Active,Not Active,CC[C@H](C)[C@H](NC(=O)OC(C)(C)C)C(=O)Nc1c(O)c2ccc(O)cc2oc1=O
Not Active,Not Active,CC(C)(C)OC(=O)NCC(=O)Nc1c(O)c2ccc(O)cc2oc1=O
Not Active,Not Active,CC(C)[C@H](NC(=O)OC(C)(C)C)C(=O)Nc1c(O)c2ccc(O)cc2oc1=O
Not Active,Not Active,CC(C)C[C@@H](NC(=O)OC(C)(C)C)C(=O)Nc1c(O)c2ccc(O)cc2oc1=O

# Same assay, conditions: read-out: IC50
row,IC50 [µM],Compound
1,85.9,CC(C)CCc1cccc(C(=O)Nc2c(O)c3ccc(NS(=O)(=O)c4ccccc4)cc3oc2=O)c1
2,64.8,CC(C)CCc1cccc(C(=O)Nc2c(O)c3ccc(O)cc3oc2=O)c1
3,128,CC(C)CCc1cc(C(=O)Nc2c(O)c3ccc(O)cc3oc2=O)ccc1O
4,119,Cc1c(O)ccc2c(O)c(NC(=O)c3ccc(O)c(CCC(C)C)c3)c(=O)oc12
5,107,CC(C)CCc1cc(C(=O)Nc2c(O)c3ccc(O)cc3oc2=O)ccc1F
6,190,CCn1nccc1-c1ccc2c(O)c(NC(=O)c3cccc(CCC(C)C)c3)c(=O)oc2c1
7,35.3,CC(C)CCc1cccc(C(=O)Nc2c(O)c3ccc(-c4cccc(C(=O)O)c4)cc3oc2=O)c1
8,42.8,CC(C)CCc1cccc(C(=O)Nc2c(O)c3ccc(-c4cccc5ccccc45)cc3oc2=O)c1
9,92.1,CC(C)CCc1cccc(C(=O)Nc2c(O)c3ccc(-c4ccc(C(=O)O)cc4)cc3oc2=O)c1
10,215,CC(C)CCc1ccccc1C(=O)Nc1c(O)c2ccc(O)cc2oc1=O
11,160,Cc1c(O)ccc2c(O)c(NC(=O)c3cccc(CCC(C)C)c3)c(=O)oc12
12,217,CC(C)CCc1cccc(C(=O)Nc2c(O)c3ccc(NC(=O)CCC(=O)O)cc3oc2=O)c1
13,76,Cc1ccccc1S(=O)(=O)Nc1ccc2c(O)c(NC(=O)c3cccc(CCC(C)C)c3)c(=O)oc2c1
14,219,CC(C)CCc1cccc(C(=O)Nc2c(O)c3ccc(-c4ccnn4C)cc3oc2=O)c1
15,36.7,CC(C)CCc1cccc(C(=O)Nc2c(O)c3ccc(NS(=O)(=O)CCc4ccccc4)cc3oc2=O)c1
16,31.2,CC(C)CCc1cccc(C(=O)Nc2c(O)c3ccc(NS(=O)(=O)c4cccc5ccccc45)cc3oc2=O)c1
17,668,CCCC[C@H](NC(=O)OC(C)(C)C)C(=O)Nc1c(O)c2ccc(O)cc2oc1=O
18,59.9,Cc1ccc(S(=O)(=O)Nc2ccc3c(O)c(NC(=O)c4cccc(CCC(C)C)c4)c(=O)oc3c2)cc1
19,515,CC(C)CCc1cccc(C(=O)Nc2c(O)c3ccc(-c4ccccc4-c4ccccc4)cc3oc2=O)c1
20,110,CC(C)CCc1cccc(C(=O)Nc2c(O)c3ccc(NS(=O)(=O)CC(C)C)cc3oc2=O)c1
21,73.1,CC(C)CCc1cccc(C(=O)Nc2c(O)c3ccc(NS(=O)(=O)Cc4ccccc4)cc3oc2=O)c1
22,120,CC(=O)Nc1ccc2c(O)c(NC(=O)c3cccc(CCC(C)C)c3)c(=O)oc2c1
23,229,CC(C)CCc1cccc(C(=O)Nc2c(O)c3ccc(NC(=O)CCCC(=O)O)cc3oc2=O)c1
24,64.4,COc1ccc(C(=O)Nc2c(O)c3ccc(O)cc3oc2=O)cc1CCC(C)C
25,813,CC(C)CCc1cccc(C(=O)Nc2c(O)c3ccc(-c4ccnn4Cc4ccccc4)cc3oc2=O)c1

# Same assay, conditions: read-out: Ki
row,Ki [µM],Compound
1,26,CCCCS(=O)(=O)Nc1cccc(C(=O)Nc2c(O)c3ccc(O)cc3oc2=O)c1
2,17.6,CC(C)CCc1cccc(C(=O)Nc2c(O)c3ccc(NS(=O)(=O)c4ccccc4)cc3oc2=O)c1
3,13.3,CC(C)CCc1cccc(C(=O)Nc2c(O)c3ccc(O)cc3oc2=O)c1
4,26.2,CC(C)CCc1cc(C(=O)Nc2c(O)c3ccc(O)cc3oc2=O)ccc1O
5,24.3,Cc1c(O)ccc2c(O)c(NC(=O)c3ccc(O)c(CCC(C)C)c3)c(=O)oc12
6,21.8,CC(C)CCc1cc(C(=O)Nc2c(O)c3ccc(O)cc3oc2=O)ccc1F
7,20,CCCc1cccc(C(=O)Nc2c(O)c3ccc(O)cc3oc2=O)c1
8,38.9,CCn1nccc1-c1ccc2c(O)c(NC(=O)c3cccc(CCC(C)C)c3)c(=O)oc2c1
9,42,CCSc1cccc(C(=O)Nc2c(O)c3ccc(O)cc3oc2=O)c1
10,129,CCOc1cccc(C(=O)Nc2c(O)c3ccc(O)cc3oc2=O)c1
11,7.2,CC(C)CCc1cccc(C(=O)Nc2c(O)c3ccc(-c4cccc(C(=O)O)c4)cc3oc2=O)c1
12,69,CCCCOc1cccc(C(=O)Nc2c(O)c3ccc(O)cc3oc2=O)c1
13,8.8,CC(C)CCc1cccc(C(=O)Nc2c(O)c3ccc(-c4cccc5ccccc45)cc3oc2=O)c1
14,18,CCCCSc1cccc(C(=O)Nc2c(O)c3ccc(O)cc3oc2=O)c1
15,137,O=C(Nc1c(O)c2ccc(O)cc2oc1=O)c1cccc(OCC2CC2)c1
16,52,CC(C)CSc1cccc(C(=O)Nc2c(O)c3ccc(O)cc3oc2=O)c1
17,75,O=C(Nc1c(O)c2ccc(O)cc2oc1=O)c1cccc(CCc2ccccc2)c1
18,13,O=C(Nc1c(O)c2ccc(O)cc2oc1=O)c1cccc(SCC2CC2)c1
19,44,O=C(Nc1c(O)c2ccc(O)cc2oc1=O)c1cccc(OCc2ccccc2)c1
20,18.9,CC(C)CCc1cccc(C(=O)Nc2c(O)c3ccc(-c4ccc(C(=O)O)cc4)cc3oc2=O)c1
21,144,CCCS(=O)(=O)Nc1cccc(C(=O)Nc2c(O)c3ccc(O)cc3oc2=O)c1
22,44,CC(C)CCc1ccccc1C(=O)Nc1c(O)c2ccc(O)cc2oc1=O
23,32.7,Cc1c(O)ccc2c(O)c(NC(=O)c3cccc(CCC(C)C)c3)c(=O)oc12
24,13,O=C(Nc1c(O)c2ccc(O)cc2oc1=O)c1cccc(CCC2CC2)c1
25,44.3,CC(C)CCc1cccc(C(=O)Nc2c(O)c3ccc(NC(=O)CCC(=O)O)cc3oc2=O)c1

row,Ki [µM],Compound
1,15.6,Cc1ccccc1S(=O)(=O)Nc1ccc2c(O)c(NC(=O)c3cccc(CCC(C)C)c3)c(=O)oc2c1
2,44.8,CC(C)CCc1cccc(C(=O)Nc2c(O)c3ccc(-c4ccnn4C)cc3oc2=O)c1
3,7.5,CC(C)CCc1cccc(C(=O)Nc2c(O)c3ccc(NS(=O)(=O)CCc4ccccc4)cc3oc2=O)c1
4,6.4,CC(C)CCc1cccc(C(=O)Nc2c(O)c3ccc(NS(=O)(=O)c4cccc5ccccc45)cc3oc2=O)c1
5,137,CCCC[C@H](NC(=O)OC(C)(C)C)C(=O)Nc1c(O)c2ccc(O)cc2oc1=O
6,12.3,Cc1ccc(S(=O)(=O)Nc2ccc3c(O)c(NC(=O)c4cccc(CCC(C)C)c4)c(=O)oc3c2)cc1
7,20,CC(C)Cc1cccc(C(=O)Nc2c(O)c3ccc(O)cc3oc2=O)c1
8,20,C=CCOc1cccc(C(=O)Nc2c(O)c3ccc(O)cc3oc2=O)c1
9,53,CC(C)CS(=O)(=O)Nc1cccc(C(=O)Nc2c(O)c3ccc(O)cc3oc2=O)c1
10,105,CC(C)CCc1cccc(C(=O)Nc2c(O)c3ccc(-c4ccccc4-c4ccccc4)cc3oc2=O)c1
11,39,CC(C)S(=O)(=O)Nc1cccc(C(=O)Nc2c(O)c3ccc(O)cc3oc2=O)c1
12,22.6,CC(C)CCc1cccc(C(=O)Nc2c(O)c3ccc(NS(=O)(=O)CC(C)C)cc3oc2=O)c1
13,15,CC(C)CCc1cccc(C(=O)Nc2c(O)c3ccc(NS(=O)(=O)Cc4ccccc4)cc3oc2=O)c1
14,24.6,CC(=O)Nc1ccc2c(O)c(NC(=O)c3cccc(CCC(C)C)c3)c(=O)oc2c1
15,130,CS(=O)(=O)Nc1cccc(C(=O)Nc2c(O)c3ccc(O)cc3oc2=O)c1
16,46.9,CC(C)CCc1cccc(C(=O)Nc2c(O)c3ccc(NC(=O)CCCC(=O)O)cc3oc2=O)c1
17,12,CCCCCc1cccc(C(=O)Nc2c(O)c3ccc(O)cc3oc2=O)c1
18,103,CC(C)Oc1cccc(C(=O)Nc2c(O)c3ccc(O)cc3oc2=O)c1
19,12,CCCCc1cccc(C(=O)Nc2c(O)c3ccc(O)cc3oc2=O)c1
20,13.2,COc1ccc(C(=O)Nc2c(O)c3ccc(O)cc3oc2=O)cc1CCC(C)C
21,143,CCCOc1cccc(C(=O)Nc2c(O)c3ccc(O)cc3oc2=O)c1
22,167,CC(C)CCc1cccc(C(=O)Nc2c(O)c3ccc(-c4ccnn4Cc4ccccc4)cc3oc2=O)c1
23,47,CC(C)Sc1cccc(C(=O)Nc2c(O)c3ccc(O)cc3oc2=O)c1
24,32,CCCSc1cccc(C(=O)Nc2c(O)c3ccc(O)cc3oc2=O)c1
25,44,O=C(Nc1c(O)c2ccc(O)cc2oc1=O)c1cccc(Oc2ccccc2)c1

# Target: T1, Microtubule-associated protein 1 light chain 3 alpha
# Experiment: Binding affinity to human LC3A expressed in Escherichia coli BL21-(DE3) by isothermal titration calorimetry
# Details: not given
# Procedure, shortened: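 His-tagged LC3A from E. coli BL21(DE3), TEV-cleaved and purified by IMAC, reverse IMAC and SEC into HTRF buffer (25 mM HEPES pH 7.5, 150 mM KF, 10% glycerol, 5 mM DTT), plus 0.1% CHAPS and 1% DMSO. ITC at 25 °C, stirring 75 rpm: 80 μM protein; inhibitor at 500 μM or 1 mM. Injection settings optimized per compound; dilution heats checked by blank titrations.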
row,Kd [µM],Compound
1,17.2,CC(C)CCc1cccc(C(=O)Nc2c(O)c3ccc(O)cc3oc2=O)c1
2,27.5,CC(C)CCc1cc(C(=O)Nc2c(O)c3ccc(O)cc3oc2=O)ccc1O
3,14.2,Cc1c(O)ccc2c(O)c(NC(=O)c3ccc(O)c(CCC(C)C)c3)c(=O)oc12
4,15.7,Cc1c(O)ccc2c(O)c(NC(=O)c3cccc(CCC(C)C)c3)c(=O)oc12

# Target: Microtubule-associated protein 1 light chain 3 beta (Homo sapiens, UniProt Q9GZQ8)
# Experiment: Displacement of sGFP-p62-LIR peptide from human N-terminal SNAP-fused LC3B by time-resolved FRET assay
# Details: not given
Ki,IC50,Compound
Not Active,,CCOc1cccc(C(=O)Nc2c(O)c3ccc(O)cc3oc2=O)c1
Not Active,,COc1cccc(C(=O)Nc2c(O)c3ccc(O)cc3oc2=O)c1
Not Active,,O=C(Nc1c(O)c2ccc(O)cc2oc1=O)c1cccc(OCC2CC2)c1
Not Active,Not Active,CC(C)CCc1cccc(C(=O)Nc2c(O)c3ccc(-c4coc5ccccc45)cc3oc2=O)c1
Not Active,Not Active,CC[C@H](C)[C@H](NC(=O)OC(C)(C)C)C(=O)Nc1c(O)c2ccc(O)cc2oc1=O
Not Active,Not Active,CC(C)(C)OC(=O)NCC(=O)Nc1c(O)c2ccc(O)cc2oc1=O
Not Active,,CCCC[C@H](NC(=O)OC(C)(C)C)C(=O)Nc1c(O)c2ccc(O)cc2oc1=O
Not Active,Not Active,CC(C)CCc1cccc(C(=O)Nc2c(O)c3ccc(-c4ccccc4-c4ccccc4)cc3oc2=O)c1
Not Active,Not Active,CC(C)[C@H](NC(=O)OC(C)(C)C)C(=O)Nc1c(O)c2ccc(O)cc2oc1=O
Not Active,Not Active,CC(C)CCc1cccc(C(=O)Nc2c(O)c3ccc(-c4ccnn4Cc4ccccc4)cc3oc2=O)c1

# Same assay, conditions: read-out: IC50
row,IC50 [µM],Compound
1,66.3,CC(C)CCc1cccc(C(=O)Nc2c(O)c3ccc(NS(=O)(=O)CCc4ccccc4)cc3oc2=O)c1
2,668,CCCC[C@H](NC(=O)OC(C)(C)C)C(=O)Nc1c(O)c2ccc(O)cc2oc1=O

# Same assay, conditions: read-out: Ki
row,Ki [µM],Compound
1,7.4,CC(C)CCc1cccc(C(=O)Nc2c(O)c3ccc(NS(=O)(=O)CCc4ccccc4)cc3oc2=O)c1
